Measurements from ChEMBL document CHEMBL1142242, “Indanylacetic acid derivatives carrying 4-thiazolyl-phenoxy tail groups, a new class of potent PPAR alpha/gamma/delta pan agonists: synthesis, structure-activity relationship, and in vivo efficacy” (J Med Chem, 2007).
In brackets after ≈: the same amount, converted by molar mass. Activity calls are given as the source filed them. The calls are words filed in the database; no cut-off is given here.

Legend:
Syrian golden hamster [1] = assay: Reduction of VLDL level in fat fed hyperlipidemic Golden Syrian hamster at 100 mg/kg, po after 14 days; format: functional, organism-based; design: dose 100 mg/kg; details: Mesocricetus auratus
Summary of the method: (§1)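 Male Syrian Golden hamsters (≤7 weeks, 120-150 g) on high fat diet plus 10% fructose drinking water; bled day 10, then dosed orally once daily by weight for 14 days; necropsy day 24; EDTA plasma lipoproteins resolved by FPLC; mean ± SEM, 10 hamsters.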

Syrian golden hamster [2] = assay: Reduction of LDL level in fat fed hyperlipidemic Golden Syrian hamster at 100 mg/kg, po after 14 days; format: functional, organism-based; design: dose 100 mg/kg; details: Mesocricetus auratus; summary of the method: as §1
Syrian golden hamster [3] = assay: Increase of HDL/LDL ratio in fat fed hyperlipidemic Golden Syrian hamster at 100 mg/kg, po after 14 days; format: functional, organism-based; design: dose 100 mg/kg; details: Mesocricetus auratus; summary of the method: as §1
Mus musculus [4] = assay: Increase of plasma HDLc level in female human apoA1 transgenic mouse at 10 mg/kg; format: functional, organism-based; design: dose 10 mg/kg
Summary of the method: (§2)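 hApoA1 transgenic mice, 6 weeks old at purchase, grouped by equal baseline plasma triglyceride; oral dosing once daily for 7 days in 0.5% methylcellulose in water; bled ~24 h after last dose; plasma triglyceride and HDLc by autoanalyzer; mean ± SEM, 6-8 mice.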

Syrian golden hamster [5] = assay: Reduction of LDL level in fat fed hyperlipidemic Golden Syrian hamster at 10 mg/kg, po after 14 days; format: functional, organism-based; design: dose 10 mg/kg; details: Mesocricetus auratus; summary of the method: as §1
Mus musculus [6] = assay: Reduction of plasma triglyceride level in male human apoA1 transgenic mouse at 10 mg/kg; format: functional, organism-based; design: dose 10 mg/kg; summary of the method: as §2
[7] = system: PPAR alpha (Mesocricetus auratus); assay: Agonist activity at Syrian Golden hamster PPAR alpha
[8] = biological target: T1, Peroxisome proliferator-activated receptor alpha (Mus musculus) (UniProt P23204); assay: (§3) Agonist activity at mouse PPAR alpha; format: functional
T1 sequence (whole entry): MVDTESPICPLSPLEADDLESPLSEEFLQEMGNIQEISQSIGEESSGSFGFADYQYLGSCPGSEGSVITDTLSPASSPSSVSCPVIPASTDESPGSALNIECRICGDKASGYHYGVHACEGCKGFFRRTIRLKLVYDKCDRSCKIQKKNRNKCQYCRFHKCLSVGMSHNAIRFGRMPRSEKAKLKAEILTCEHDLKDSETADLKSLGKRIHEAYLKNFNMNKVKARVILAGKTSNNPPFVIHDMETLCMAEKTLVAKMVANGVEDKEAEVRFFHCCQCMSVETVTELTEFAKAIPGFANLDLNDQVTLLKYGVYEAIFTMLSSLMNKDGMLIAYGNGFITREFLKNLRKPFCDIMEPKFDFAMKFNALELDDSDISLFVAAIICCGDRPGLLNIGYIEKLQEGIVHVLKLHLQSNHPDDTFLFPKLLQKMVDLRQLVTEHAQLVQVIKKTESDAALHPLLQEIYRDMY

[9] = biological target: T2, Peroxisome proliferator-activated receptor alpha (Homo sapiens) (UniProt Q07869); assay: (§4) Agonist activity at human PPAR alpha expressed in CV1 cells by GAL4 transactivation assay; format: functional, cell-based; details: CV-1
T2 sequence (whole entry): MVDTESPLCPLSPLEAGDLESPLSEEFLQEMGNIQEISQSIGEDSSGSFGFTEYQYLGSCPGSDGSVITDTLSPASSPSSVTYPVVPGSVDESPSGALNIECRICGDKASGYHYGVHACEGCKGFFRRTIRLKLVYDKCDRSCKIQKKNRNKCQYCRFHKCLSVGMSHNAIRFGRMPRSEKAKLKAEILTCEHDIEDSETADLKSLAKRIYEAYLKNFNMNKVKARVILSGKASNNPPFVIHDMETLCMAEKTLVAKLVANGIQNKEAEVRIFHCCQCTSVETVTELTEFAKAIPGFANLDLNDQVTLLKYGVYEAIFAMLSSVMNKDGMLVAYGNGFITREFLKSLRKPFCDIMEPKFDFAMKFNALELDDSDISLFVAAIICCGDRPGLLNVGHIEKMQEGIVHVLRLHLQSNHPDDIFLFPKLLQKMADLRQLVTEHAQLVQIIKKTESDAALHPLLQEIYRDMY
Summary of the method: (§5)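 CV-1 cells plated, grown overnight at 37 °C in 5% CO₂, then transfected with GAL4-fused human PPARα ligand binding domain, pFR-LUC and pRL-SV40 reporter DNAs by lipofection. After a further overnight incubation, cells were exposed to compound or vehicle overnight. Activity was read as dual-luciferase reporter signal.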

Syrian golden hamster [10] = assay: Increase of HDL/LDL ratio in fat fed hyperlipidemic Golden Syrian hamster at 10 mg/kg, po after 14 days; format: functional, organism-based; design: dose 10 mg/kg; details: Mesocricetus auratus; summary of the method: as §1
Rattus norvegicus [11] = assay: Reduction of FFA level in ZDF rat at 3 mg/kg, po after 21 days; format: functional, organism-based; design: dose 3 mg/kg
Summary of the method: (§6)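 Male ZDF rats, on chow 4-8 weeks to confirm hyperglycemia, grouped by equal baseline blood glucose; oral dosing once daily for 21 days in 0.5% methylcellulose in water; bled ~24 h after last dose; plasma FFA measured.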

Mus musculus [12] = assay: Reduction of blood glucose level in orally dosed db/db mouse at 1 mg/kg after 8 days; format: functional, organism-based; design: dose 1 mg/kg
Summary of the method: (§7)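 Female db/db mice, on chow 3-4 weeks to confirm hyperglycemia, grouped by equal baseline blood glucose; oral dosing once daily in 0.5% methylcellulose in water; blood glucose by analyzer ~24 h after last dose; percent change vs vehicle = ((Tf/Ti)/(Vf/Vi) − 1) × 100.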

Mus musculus [13] = assay: Reduction of blood glucose level in orally dosed db/db mouse at 10 mg/kg after 8 days; format: functional, organism-based; design: dose 10 mg/kg; summary of the method: as §7
Rattus norvegicus [14] = assay: Reduction of FFA level in ZDF rat at 1 mg/kg, po after 21 days; format: functional, organism-based; design: dose 1 mg/kg; summary of the method: as §6
Syrian golden hamster [15] = assay: Reduction of VLDL level in fat fed hyperlipidemic Golden Syrian hamster at 10 mg/kg, po after 14 days; format: functional, organism-based; design: dose 10 mg/kg; details: Mesocricetus auratus; summary of the method: as §1
Mus musculus [16] = assay: Reduction of blood glucose level in orally dosed db/db mouse at 3 mg/kg after 8 days; format: functional, organism-based; design: dose 3 mg/kg; summary of the method: as §7
Mus musculus [17] = assay: Increase of plasma HDLc level in male human apoA1 transgenic mouse at 10 mg/kg; format: functional, organism-based; design: dose 10 mg/kg; summary of the method: as §2
Estrogen receptor = Estrogen receptor (Mus musculus, UniProt O08537+P19785); assay: Displacement of [3H]O-estradiol from ER in Swiss mouse uteri; format: protein assay
[18] = biological target: T3, Peroxisome proliferator-activated receptor delta (Homo sapiens, UniProt Q03181); assay: Agonist activity at human PPAR delta expressed in CV1 cells by GAL4 transactivation assay
T3 sequence (Q03181 whole entry): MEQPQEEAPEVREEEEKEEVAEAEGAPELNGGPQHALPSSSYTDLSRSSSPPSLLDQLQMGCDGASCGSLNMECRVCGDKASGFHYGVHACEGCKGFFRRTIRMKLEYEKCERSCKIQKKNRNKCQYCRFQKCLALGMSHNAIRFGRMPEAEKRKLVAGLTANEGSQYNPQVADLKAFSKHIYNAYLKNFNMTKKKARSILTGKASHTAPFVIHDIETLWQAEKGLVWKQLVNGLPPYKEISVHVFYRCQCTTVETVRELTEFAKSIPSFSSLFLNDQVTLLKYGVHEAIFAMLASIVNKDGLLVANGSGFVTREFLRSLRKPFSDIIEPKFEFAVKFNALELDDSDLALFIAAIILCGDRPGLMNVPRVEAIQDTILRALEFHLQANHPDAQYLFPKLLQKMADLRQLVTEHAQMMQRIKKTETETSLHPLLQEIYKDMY

Cytochrome P450 2C9 = Cytochrome P450 2C9 (Homo sapiens, UniProt P11712); assay: Inhibition of CYP2C9; format: ADME
[19] = Aqueous solubility at pH 6.8; format: physicochemical
[20] = biological target: Peroxisome proliferator-activated receptor alpha (Mus musculus, UniProt P23204); assay: as §3; format: functional
Cytochrome P450 3A4 = Cytochrome P450 3A4 (Homo sapiens, UniProt P08684); assay: Inhibition of CYP3A4; format: ADME
Summary of the method: (§8)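 Enzyme assays per CYP isoform (1A2, 2C8, 2D6, 3A4), with turnover of an appropriate fluorescent substrate as read-out; IC₅₀ reported.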

[21] = biological target: T4, Peroxisome proliferator-activated receptor alpha (Homo sapiens, UniProt Q07869); assay: Agonist activity at human PPAR alpha by FRET assay; format: functional
T4 sequence (Q07869 whole entry): T2 sequence (whole entry)
Summary of the method: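 Human PPARα ligand binding domain (GST-tagged) association with biotin-labeled co-activator CBP; Eu-labeled anti-GST antibody and streptavidin-APC; incubated 2 h at rt in buffer with or without compound; fluorescence read at 615 or 655 nm emission, 340 nm excitation.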

[22] = biological target: T4, Peroxisome proliferator-activated receptor alpha; assay: as §4; format: functional, cell-based, CV-1; summary of the method: as §5
Cytochrome P450 2D6 = Cytochrome P450 2D6 (Homo sapiens, UniProt P10635); assay: Inhibition of CYP2D6; format: ADME; summary of the method: as §8
[23] = Cmax in mouse at 10 mg/kg, po; format: ADME, organism-based; design: dose 10 mg/kg, route oral; details: in vivo
Summary of the method: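 Mice dosed orally in 0.5% methylcellulose vehicle; plasma Cmax reported.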

[24] = biological target: T3, Peroxisome proliferator-activated receptor delta; assay: Agonist activity at human PPAR delta by FRET assay; format: functional
Cytochrome P450 2C8 = Cytochrome P450 2C8 (Homo sapiens, UniProt P10632); assay: Inhibition of CYP2C8; format: ADME; summary of the method: as §8
Androgen receptor = Androgen receptor (Homo sapiens, UniProt P10275); assay: Displacement of [3H]dihydrotestosterone from human recombinant androgen receptor expressed in SF9 baculovirus cells
Cytochrome P450 1A2 = Cytochrome P450 1A2 (Homo sapiens, UniProt P05177); assay: Inhibition of CYP1A2; format: ADME; summary of the method: as §8
Progesterone receptor = Progesterone receptor (Homo sapiens, UniProt P06401); assay: Displacement of [3H]progesterone from progesterone receptor in T47D cells; format: cell-based
Summary of the method: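 Cytosol from T47D cells incubated overnight at 4 °C with ³H-progesterone at 10 nM final, with or without compound. DMSO defined total binding and 1 µM unlabelled progesterone defined nonspecific binding. Bound and free ligand were separated on a spin plate, and the flow-through was counted by scintillation.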

Glucocorticoid receptor = Glucocorticoid receptor (Homo sapiens, UniProt P04150); assay: Displacement of [H]dexamethaxone from glucocorticoid receptor in HUH cells; format: cell-based
[25] = biological target: Peroxisome proliferator-activated receptor delta (Mus musculus, UniProt P35396); assay: Agonist activity at mouse PPAR delta
Peroxisome proliferator-activated receptor delta (Mus musculus, UniProt P35396), sequence (P35396 whole entry): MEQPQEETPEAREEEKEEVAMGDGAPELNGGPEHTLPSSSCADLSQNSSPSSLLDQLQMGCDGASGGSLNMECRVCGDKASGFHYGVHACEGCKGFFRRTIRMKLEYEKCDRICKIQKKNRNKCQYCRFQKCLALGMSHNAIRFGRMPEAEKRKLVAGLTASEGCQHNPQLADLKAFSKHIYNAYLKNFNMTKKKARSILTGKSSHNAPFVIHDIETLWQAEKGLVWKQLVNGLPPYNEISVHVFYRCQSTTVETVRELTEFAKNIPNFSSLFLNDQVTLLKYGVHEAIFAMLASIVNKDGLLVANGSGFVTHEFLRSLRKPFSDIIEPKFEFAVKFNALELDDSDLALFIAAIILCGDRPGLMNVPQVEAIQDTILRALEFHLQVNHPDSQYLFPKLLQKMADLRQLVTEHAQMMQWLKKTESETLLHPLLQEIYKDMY

Cytochrome P450 1A2, sequence (P05177 whole entry): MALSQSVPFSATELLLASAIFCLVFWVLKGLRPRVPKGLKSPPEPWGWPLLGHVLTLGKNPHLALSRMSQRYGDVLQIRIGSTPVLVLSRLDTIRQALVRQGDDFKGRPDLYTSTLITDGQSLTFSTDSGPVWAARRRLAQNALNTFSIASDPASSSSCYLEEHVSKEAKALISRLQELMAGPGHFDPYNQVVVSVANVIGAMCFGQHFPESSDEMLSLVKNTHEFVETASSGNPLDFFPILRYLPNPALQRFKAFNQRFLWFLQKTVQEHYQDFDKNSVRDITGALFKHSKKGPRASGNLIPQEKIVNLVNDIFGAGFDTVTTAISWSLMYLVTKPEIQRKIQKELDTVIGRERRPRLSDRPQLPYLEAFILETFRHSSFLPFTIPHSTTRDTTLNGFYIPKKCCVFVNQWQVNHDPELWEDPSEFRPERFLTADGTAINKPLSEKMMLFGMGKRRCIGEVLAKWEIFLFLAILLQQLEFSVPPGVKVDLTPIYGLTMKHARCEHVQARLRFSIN
Cytochrome P450 3A4, sequence (P08684 whole entry, canonical isoform): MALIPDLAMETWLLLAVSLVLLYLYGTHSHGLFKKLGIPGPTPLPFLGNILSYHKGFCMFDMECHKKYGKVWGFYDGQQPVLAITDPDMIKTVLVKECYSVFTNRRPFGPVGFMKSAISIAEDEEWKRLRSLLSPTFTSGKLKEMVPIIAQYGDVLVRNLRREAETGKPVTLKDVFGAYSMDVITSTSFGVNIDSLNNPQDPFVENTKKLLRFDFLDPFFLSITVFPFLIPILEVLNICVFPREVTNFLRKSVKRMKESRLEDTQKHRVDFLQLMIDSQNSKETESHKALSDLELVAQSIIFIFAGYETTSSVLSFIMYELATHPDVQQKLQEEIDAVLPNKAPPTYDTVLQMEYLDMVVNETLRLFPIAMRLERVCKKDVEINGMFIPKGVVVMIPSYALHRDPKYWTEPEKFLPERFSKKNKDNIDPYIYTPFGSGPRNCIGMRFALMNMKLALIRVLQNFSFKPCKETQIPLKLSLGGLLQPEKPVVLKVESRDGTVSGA
Cytochrome P450 2C8, sequence (P10632 whole entry): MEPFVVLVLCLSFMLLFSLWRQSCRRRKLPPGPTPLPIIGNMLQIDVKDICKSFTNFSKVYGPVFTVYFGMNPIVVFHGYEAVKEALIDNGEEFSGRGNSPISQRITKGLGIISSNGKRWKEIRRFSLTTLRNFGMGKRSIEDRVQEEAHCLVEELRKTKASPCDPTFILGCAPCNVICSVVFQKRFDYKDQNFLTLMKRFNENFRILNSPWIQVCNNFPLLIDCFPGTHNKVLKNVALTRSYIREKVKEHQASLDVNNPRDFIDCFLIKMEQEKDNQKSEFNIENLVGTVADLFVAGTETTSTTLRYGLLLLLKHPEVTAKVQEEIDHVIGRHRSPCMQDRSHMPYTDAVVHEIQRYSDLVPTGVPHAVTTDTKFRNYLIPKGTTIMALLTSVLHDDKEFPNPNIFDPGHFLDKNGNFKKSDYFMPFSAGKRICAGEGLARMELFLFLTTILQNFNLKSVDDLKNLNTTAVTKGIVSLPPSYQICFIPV
Cytochrome P450 2C9, sequence (P11712 whole entry): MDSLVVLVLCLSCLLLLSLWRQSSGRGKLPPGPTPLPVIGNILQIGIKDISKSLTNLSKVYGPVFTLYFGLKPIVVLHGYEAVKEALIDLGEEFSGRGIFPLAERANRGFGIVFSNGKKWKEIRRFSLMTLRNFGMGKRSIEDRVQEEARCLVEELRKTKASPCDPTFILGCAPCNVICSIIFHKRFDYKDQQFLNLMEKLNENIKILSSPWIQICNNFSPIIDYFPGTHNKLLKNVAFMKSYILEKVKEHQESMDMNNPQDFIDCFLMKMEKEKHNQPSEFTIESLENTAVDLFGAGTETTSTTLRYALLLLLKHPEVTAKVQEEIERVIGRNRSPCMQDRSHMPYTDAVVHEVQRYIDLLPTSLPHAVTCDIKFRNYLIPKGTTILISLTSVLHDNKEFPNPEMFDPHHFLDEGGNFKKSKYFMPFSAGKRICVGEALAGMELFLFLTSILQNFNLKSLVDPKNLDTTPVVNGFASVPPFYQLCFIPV
Cytochrome P450 2D6, sequence (P10635 whole entry): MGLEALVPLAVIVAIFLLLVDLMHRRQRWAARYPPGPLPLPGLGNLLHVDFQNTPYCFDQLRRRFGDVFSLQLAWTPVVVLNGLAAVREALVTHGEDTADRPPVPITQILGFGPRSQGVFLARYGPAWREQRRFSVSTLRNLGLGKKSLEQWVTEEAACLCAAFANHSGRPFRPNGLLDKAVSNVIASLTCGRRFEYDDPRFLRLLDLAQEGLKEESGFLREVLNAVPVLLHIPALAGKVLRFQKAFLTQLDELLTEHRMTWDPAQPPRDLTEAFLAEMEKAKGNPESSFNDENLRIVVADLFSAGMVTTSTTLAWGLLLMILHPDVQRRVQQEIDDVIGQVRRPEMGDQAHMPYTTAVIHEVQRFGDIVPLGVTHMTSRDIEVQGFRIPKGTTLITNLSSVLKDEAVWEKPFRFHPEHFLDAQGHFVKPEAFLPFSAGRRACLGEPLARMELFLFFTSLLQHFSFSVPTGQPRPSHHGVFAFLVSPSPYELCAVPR
Glucocorticoid receptor, sequence (P04150 whole entry): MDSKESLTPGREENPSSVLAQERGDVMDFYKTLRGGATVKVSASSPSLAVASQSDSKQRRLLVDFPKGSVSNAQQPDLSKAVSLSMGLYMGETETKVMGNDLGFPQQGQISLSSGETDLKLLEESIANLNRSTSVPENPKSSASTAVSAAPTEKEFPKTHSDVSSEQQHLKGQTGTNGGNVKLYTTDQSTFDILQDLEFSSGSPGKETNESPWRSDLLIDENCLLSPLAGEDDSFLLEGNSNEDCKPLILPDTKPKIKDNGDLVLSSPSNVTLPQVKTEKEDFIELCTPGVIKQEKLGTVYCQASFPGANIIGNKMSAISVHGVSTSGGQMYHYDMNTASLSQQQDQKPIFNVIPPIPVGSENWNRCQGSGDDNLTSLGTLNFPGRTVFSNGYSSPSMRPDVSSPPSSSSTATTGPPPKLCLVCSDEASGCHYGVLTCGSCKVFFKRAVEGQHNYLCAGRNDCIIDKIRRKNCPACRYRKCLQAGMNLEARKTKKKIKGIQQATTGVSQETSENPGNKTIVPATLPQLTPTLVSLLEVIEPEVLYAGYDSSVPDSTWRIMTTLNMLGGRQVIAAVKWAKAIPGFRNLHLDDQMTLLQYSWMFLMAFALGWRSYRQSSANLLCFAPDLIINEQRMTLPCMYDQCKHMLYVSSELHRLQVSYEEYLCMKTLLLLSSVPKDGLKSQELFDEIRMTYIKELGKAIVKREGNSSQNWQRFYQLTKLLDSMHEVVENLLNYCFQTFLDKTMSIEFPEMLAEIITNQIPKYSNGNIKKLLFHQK
Progesterone receptor, sequence (P06401 whole entry): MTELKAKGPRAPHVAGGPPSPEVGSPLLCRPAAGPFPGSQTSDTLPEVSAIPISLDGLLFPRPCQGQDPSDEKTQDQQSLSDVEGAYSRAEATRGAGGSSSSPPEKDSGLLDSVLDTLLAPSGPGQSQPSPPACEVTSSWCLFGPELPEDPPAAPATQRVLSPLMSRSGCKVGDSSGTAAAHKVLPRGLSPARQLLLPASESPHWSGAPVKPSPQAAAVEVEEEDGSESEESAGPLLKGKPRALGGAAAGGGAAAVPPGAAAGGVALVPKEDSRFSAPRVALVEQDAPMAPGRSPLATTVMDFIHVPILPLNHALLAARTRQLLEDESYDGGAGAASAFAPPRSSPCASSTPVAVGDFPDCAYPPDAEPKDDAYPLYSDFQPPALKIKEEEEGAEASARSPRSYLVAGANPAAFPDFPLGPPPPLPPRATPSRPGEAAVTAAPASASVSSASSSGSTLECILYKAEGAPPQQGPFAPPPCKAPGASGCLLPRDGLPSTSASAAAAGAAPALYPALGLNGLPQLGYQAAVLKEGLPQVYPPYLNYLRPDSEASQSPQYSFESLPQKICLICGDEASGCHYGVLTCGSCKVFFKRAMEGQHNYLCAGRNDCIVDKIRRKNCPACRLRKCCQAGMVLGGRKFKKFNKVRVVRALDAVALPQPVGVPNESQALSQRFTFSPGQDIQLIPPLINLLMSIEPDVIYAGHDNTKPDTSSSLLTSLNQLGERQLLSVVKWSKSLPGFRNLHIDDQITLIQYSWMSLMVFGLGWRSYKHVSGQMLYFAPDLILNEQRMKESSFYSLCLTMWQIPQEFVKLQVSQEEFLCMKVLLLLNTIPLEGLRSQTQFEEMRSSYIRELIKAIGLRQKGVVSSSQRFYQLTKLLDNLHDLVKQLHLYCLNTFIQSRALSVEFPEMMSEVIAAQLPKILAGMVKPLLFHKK

Structure (SMILES): CC(C)OC(=O)C(C)(C)Oc1ccc(C(=O)c2ccc(Cl)cc2)cc1
- Activity (Syrian golden hamster [1]): Active
- Activity (Syrian golden hamster [2]): Active
- Activity (Syrian golden hamster [3]): Active

Structure (SMILES): CCCc1cc(C2=NC3OCCCC3S2)ccc1OCCCOc1ccc2c(c1)CC[C@H]2CC(=O)O (some centres not stated)
- Activity (Mus musculus [4]): Active
- Activity (Syrian golden hamster [5]): Active
- Activity (Mus musculus [6]): Dose-dependent effect
- Activity [7]: 100%
- Activity [8]: 25%
- Activity [9]: 88%
- Activity (Syrian golden hamster [10]): Active
- Activity (Rattus norvegicus [11]): Active
- Activity (Mus musculus [12]): Dose-dependent effect
- Activity (Mus musculus [13]): Dose-dependent effect
- Activity (Rattus norvegicus [14]): Active
- Activity (Syrian golden hamster [15]): Active
- Activity (Mus musculus [16]): Dose-dependent effect
- Activity (Mus musculus [17]): Dose-dependent effect
- EC50 (Estrogen receptor): > 10 µM

Structure (SMILES): O=C(O)C[C@@H]1CCc2cc(OCCCOc3ccc(-c4nc5c(s4)CCCC5)cc3)ccc21
- EC50 [18]: 0.04 µM
- IC50 (Cytochrome P450 2C9): > 10 µM
- solubility [19]: 31 µM (≈ 14.4 µg/mL)
- EC50 [20]: > 10 µM
- Activity [8]: 28%
- IC50 (Cytochrome P450 3A4): > 10 µM
- EC50 [21]: 0.391 µM
- EC50 [22]: 0.152 µM
- Activity [9]: 100%
- IC50 (Cytochrome P450 2D6): > 10 µM
- Cmax [23]: 20 µM
- EC50 [24]: 0.0022 µM
- IC50 (Cytochrome P450 2C8): > 10 µM
- EC50 (Androgen receptor): > 10 µM
- IC50 (Cytochrome P450 1A2): > 10 µM
- EC50 (Progesterone receptor): > 10 µM
- EC50 (Glucocorticoid receptor): > 10 µM
- EC50 (Estrogen receptor): > 10 µM
- EC50 [25]: 0.084 µM
